The target of one test is Coagulation factor X (Homo sapiens, UniProt P00742). As to the kind of experiment: Inhibition of human factor 10a.
The species entered for test [1] is Homo sapiens. As to the kind of experiment: Selectivity for human factor 10a over human trypsin.
Test [2] has as its system Plasma. In words: Anticoagulant activity in human plasma assessed as concentration required to double prothrombin time. Type of test: functional.
Test [3] deals with Plasma. As to the kind of experiment: Anticoagulant activity in mouse plasma assessed as concentration required to double prothrombin time. The format is functional. Summed up: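 Pooled citrated mouse plasma was incubated with diluted compound for 1 min at 37 °C. Brain thromboplastin PT reagent was then added to start clotting, and clot time was read on a coagulometer. The concentration doubling clotting time (CT₂) was estimated from each individual dose–response curve.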

The target in another test is Prothrombin (Homo sapiens, UniProt P00734). In words: Inhibition of human thrombin.
For test [4], the species on record is Homo sapiens. As to the kind of experiment: Selectivity for human factor 10a over human thrombin.
The next test has as its target Trypsin (Homo sapiens, UniProt P07477+P07478+P35030). In words: Inhibition of human trypsin. Type of test: protein assay.
Another test has as its system Mus musculus. As to the kind of experiment: Anticoagulant activity in ICR mouse plasma assessed as PT-prolongation at 100 mg/kg, po after 0.5 hrs relative to control. Type of test: functional. Summed up:
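Male ICR mice (20–35 g), fasted overnight, were given compound orally by gastric tube at 100 mg/kg as a suspension in 0.5% methylcellulose. At 0.5 h, blood was drawn from the abdominal vena cava into 3.8% citrate, and platelet-poor plasma was prepared by centrifugation. PT was measured and expressed as percent change versus vehicle or normal plasma, mean ± SEM, n = 3.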

pIC50: −log10 of the molar value.

Chain of Coagulation factor X (P00742 41-179 limits assumed): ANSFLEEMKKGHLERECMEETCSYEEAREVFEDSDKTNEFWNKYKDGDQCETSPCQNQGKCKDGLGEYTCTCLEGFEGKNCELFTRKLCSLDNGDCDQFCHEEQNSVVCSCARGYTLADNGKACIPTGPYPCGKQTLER
Chain of Coagulation factor X (P00742 235-488 limits assumed): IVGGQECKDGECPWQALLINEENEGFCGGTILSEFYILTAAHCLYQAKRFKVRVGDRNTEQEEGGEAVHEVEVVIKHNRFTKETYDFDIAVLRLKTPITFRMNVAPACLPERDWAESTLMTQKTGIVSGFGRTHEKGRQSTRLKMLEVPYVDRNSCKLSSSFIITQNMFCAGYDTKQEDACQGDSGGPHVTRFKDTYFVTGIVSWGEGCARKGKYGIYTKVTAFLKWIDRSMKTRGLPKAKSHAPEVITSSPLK

As usually defined, the pIC50 is −log10 of the IC50, conventionally taken in molar units. A lower pIC50 goes with a high IC50. In turn, `CS(=O)(=O)N(Cc1ccc2ccc(C(=N)N)cc2c1)C1CCN(c2ccncc2)CC1` had a pIC50 on Coagulation factor X of 7.05.
The term IC50 denotes the concentration needed to halve the response being measured. Higher therefore signals lower potency. Turning to `COc1ccc(OC)c(S(=O)(=O)N2CCC(N(Cc3ccc4ccc(C(=N)N)cc4c3)C(=O)CC(=O)O)CC2)c1`, the Selectivity ratio was more than 100 in the test listed under Homo sapiens [1] and more than 7000 in the test listed under Homo sapiens [4]. The figures for the Activity in the test with Plasma [2] and in the test with Plasma [3] were 0.56 µM and 1.6 µM, respectively. Moreover, the figures for the negative logarithm of the IC50 (pIC50) at Coagulation factor X and on Prothrombin were 8.09 and less than 4.00, respectively. The compound further came in with an IC50 against Trypsin of 3700 nM.
In the case of `CCOC(=O)CS(=O)(=O)N(Cc1ccc2ccc(/C(N)=N\O)cc2c1)C1CCN(S(=O)(=O)c2cc(OC)ccc2OC)CC1`, the Activity in the test with Mus musculus stood at 101%.
On Coagulation factor X, `Cc1cccc(S(=O)(=O)N2CCC(N(Cc3ccc4ccc(C(=N)N)cc4c3)S(C)(=O)=O)CC2)c1` showed a pIC50 of 6.60.
On to `CS(=O)(=O)N(Cc1ccc2ccc(C(=N)N)cc2c1)C1CCNCC1`, for which the Selectivity ratio in the test filed under Homo sapiens [1] is more than 100; in the test listed under Homo sapiens [4] it was more than 7000. This compound showed a pIC50 against Coagulation factor X of less than 4.00.
As for `CCOC(=O)CS(=O)(=O)N(C/C=C/c1cccc(/C(N)=N\O)c1)C1CCN(S(=O)(=O)c2cc(OC)ccc2OC)CC1`, the Selectivity ratio in the test listed under Homo sapiens [1] is more than 100; in the test listed under Homo sapiens [4], more than 7000. Also, the Activity with Mus musculus is 116%.
The corresponding values for `CCOC(=O)CC(=O)N(C/C=C/c1cccc(/C(N)=N\O)c1)C1CCN(S(=O)(=O)c2cc(OC)ccc2OC)CC1` are more than 100, more than 7000 and 187%.
As to `COc1ccc(OC)c(S(=O)(=O)N2CCC(N(Cc3ccc4ccc(C(=N)N)cc4c3)S(=O)(=O)CC(=O)O)CC2)c1`, the Selectivity ratio is more than 100 in the test filed under Homo sapiens [1] and more than 7000 in the test filed under Homo sapiens [4]. Also, the Activity in the test with Plasma [2] was determined as 0.55 µM; in the test on Plasma [3], 1.7 µM. Besides, the pIC50 on Coagulation factor X was 7.89; against Prothrombin, less than 4.00. On Trypsin, this compound showed an IC50 of 2700 nM.
On to `COc1ccc(OC)c(S(=O)(=O)N2CCC(N(Cc3ccc4ccc(C(=N)N)cc4c3)C(C)=O)CC2)c1`, for which the Selectivity ratio in the test listed under Homo sapiens [1] was more than 100; in the test filed under Homo sapiens [4], more than 7000. Also, the pIC50 is 7.92 against Coagulation factor X and less than 4.00 on Prothrombin. This compound registered a concentration for half-maximal inhibition (IC50) at Trypsin of 2500 nM.
Turning to `COc1ccc(OC)c(S(=O)(=O)N2CCC(N(C/C=C/c3cccc(C(=N)N)c3)C(=O)CC(=O)O)CC2)c1`, the Selectivity ratio in the test filed under Homo sapiens [1] was more than 100; in the test listed under Homo sapiens [4] it was more than 7000. Also, the figures for the Activity in the test with Plasma [2], with Plasma [3] and in the test with Mus musculus were 0.55 µM, 1.4 µM and 104%, respectively. Also, the negative logarithm of the IC50 (pIC50) at Coagulation factor X was 7.89; on Prothrombin, less than 4.00. Moreover, on Trypsin, the half-inhibitory concentration (IC50) stood at 6000 nM.
Take `CCOC(=O)CC(=O)N(Cc1ccc2ccc(/C(N)=N\O)cc2c1)C1CCN(S(=O)(=O)c2cc(OC)ccc2OC)CC1`: the Selectivity ratio in the test listed under Homo sapiens [1] is more than 100; in the test filed under Homo sapiens [4] it was more than 7000. Further, the Activity in the test on Mus musculus came to 109%.
In the case of `CS(=O)(=O)N(Cc1ccc2ccc(C(=N)N)cc2c1)C1CCN(C(=O)c2cccc(Cl)c2)CC1`, the figures for the Selectivity ratio in the test listed under Homo sapiens [1] and in the test listed under Homo sapiens [4] were more than 100 and more than 7000, respectively. In addition, at Coagulation factor X, the pIC50 is less than 4.00.
On to `CS(=O)(=O)N1CCC(N(Cc2ccc3ccc(C(=N)N)cc3c2)S(C)(=O)=O)CC1`, for which the Selectivity ratio in the test listed under Homo sapiens [1] was more than 100; in the test listed under Homo sapiens [4], more than 7000. For the same compound, the pIC50 against Coagulation factor X is less than 4.00.
With `CC(=N)N1CC[C@H](Oc2ccc([C@H](Cc3ccc4ccc(C(=N)N)cc4c3)C(=O)O)cc2)C1` [DX-9065A], the figures for the Activity with Plasma [2], in the test with Plasma [3] and in the test with Mus musculus were 0.55 µM, 4.9 µM and 151%, respectively. The compound further yielded a half-maximal inhibitory concentration (IC50) at Trypsin of 3200 nM.
`COc1ccc(OC)c(S(=O)(=O)N2CCC(N(C)Cc3ccc4ccc(C(=N)N)cc4c3)CC2)c1` had a negative logarithm of the IC50 (pIC50) against Coagulation factor X of 6.23.
Regarding `COc1ccc(Cl)cc1S(=O)(=O)N1CCC(N(Cc2ccc3ccc(C(=N)N)cc3c2)S(C)(=O)=O)CC1`, the Selectivity ratio in the test listed under Homo sapiens [1] was more than 100; in the test listed under Homo sapiens [4], more than 7000. In addition, the pIC50 at Coagulation factor X is 7.41.
With `CS(=O)(=O)N(Cc1ccc2ccc(C(=N)N)cc2c1)C1CCN(S(=O)(=O)c2ccc(Cl)c(Cl)c2)CC1`, the Selectivity ratio was more than 100 in the test listed under Homo sapiens [1] and more than 7000 in the test listed under Homo sapiens [4]. Also, the pIC50 at Coagulation factor X was 6.72.
Compound `CS(=O)(=O)N(Cc1ccc2ccc(C(=N)N)cc2c1)C1CCN(S(=O)(=O)c2cccc(-c3ccccc3)c2)CC1` gave a negative logarithm of the IC50 (pIC50) against Coagulation factor X of 6.70.
`CS(=O)(=O)N(Cc1ccc2ccc(C(=N)N)cc2c1)C1CCN(S(=O)(=O)c2cccc(F)c2)CC1`: the Selectivity ratio is more than 100 in the test filed under Homo sapiens [1] and more than 7000 in the test filed under Homo sapiens [4]. For the same compound, on Coagulation factor X, the negative-log IC50 (pIC50) is 6.10.
`COc1ccc(OC)c(S(=O)(=O)N2CCC(N(C/C=C/c3cccc(C(=N)N)c3)S(=O)(=O)CC(=O)O)CC2)c1`: the Selectivity ratio is more than 100 in the test listed under Homo sapiens [1] and more than 7000 in the test filed under Homo sapiens [4]. The Activity turned out to be 0.47 µM with Plasma [2] and 1.2 µM with Plasma [3]. In addition, the pIC50 on Coagulation factor X was 8.00; at Prothrombin, less than 4.00. At Trypsin, this compound showed an IC50 of 5300 nM.
Regarding `COc1ccc(C)cc1S(=O)(=O)N1CCC(N(Cc2ccc3ccc(C(=N)N)cc3c2)S(C)(=O)=O)CC1`, the values for the Selectivity ratio in the test filed under Homo sapiens [1] and in the test listed under Homo sapiens [4] were more than 100 and more than 7000, respectively. On Coagulation factor X, this compound gave a pIC50 of 7.24.
For `Cc1ccccc1S(=O)(=O)N1CCC(N(Cc2ccc3ccc(C(=N)N)cc3c2)S(C)(=O)=O)CC1`, in that order: more than 100, more than 7000 and 6.02.
Take `CS(=O)(=O)N(Cc1ccc2ccc(C(=N)N)cc2c1)C1CCN(S(=O)(=O)c2ccccc2Cl)CC1`: the Selectivity ratio in the test filed under Homo sapiens [1] is more than 100; in the test listed under Homo sapiens [4], more than 7000. The pIC50 against Coagulation factor X was 6.46.
Consider `CS(=O)(=O)N(Cc1ccc2ccc(C(=N)N)cc2c1)C1CCN(S(=O)(=O)c2c(Cl)cccc2Cl)CC1`, for which the Selectivity ratio in the test filed under Homo sapiens [1] is more than 100; in the test listed under Homo sapiens [4], more than 7000. This compound gave a pIC50 against Coagulation factor X of less than 4.00.
At Coagulation factor X, `CS(=O)(=O)N(Cc1ccc2ccc(C(=N)N)cc2c1)C1CCN(S(=O)(=O)c2cc(Cl)ccc2Cl)CC1` had a negative-log IC50 (pIC50) of 7.19.
With `CS(=O)(=O)N(Cc1ccc2ccc(C(=N)N)cc2c1)C1CCN(S(=O)(=O)c2cccc(Cl)c2)CC1`, the pIC50 against Coagulation factor X is 7.31.
Same read-out and setting: the result for `CS(=O)(=O)N(Cc1ccc2ccc(C(=N)N)cc2c1)C1CCN(S(=O)(=O)c2cccc(C#N)c2)CC1` reads 6.77.
On to `Cc1ccc(S(=O)(=O)N2CCC(N(Cc3ccc4ccc(C(=N)N)cc4c3)S(C)(=O)=O)CC2)cc1`, for which the Selectivity ratio in the test listed under Homo sapiens [1] was more than 100; in the test filed under Homo sapiens [4] it was more than 7000. Besides, the pIC50 against Coagulation factor X is less than 4.00.
For `CS(=O)(=O)N(Cc1ccc2ccc(C(=N)N)cc2c1)C1CCN(S(=O)(=O)c2cccc(Cl)c2Cl)CC1`, the Selectivity ratio in the test filed under Homo sapiens [1] was more than 100; in the test filed under Homo sapiens [4] it was more than 7000. In addition, the pIC50 on Coagulation factor X was 6.25.
Take `CS(=O)(=O)N(Cc1ccc2ccc(C(=N)N)cc2c1)C1CCN(Cc2cccc(Cl)c2)CC1`: the Selectivity ratio in the test listed under Homo sapiens [1] was more than 100; in the test filed under Homo sapiens [4], more than 7000. The negative-log IC50 (pIC50) at Coagulation factor X is 5.77.
With `CS(=O)(=O)N(Cc1ccc2ccc(C(=N)N)cc2c1)C1CCN(C(=O)c2cccc(C#N)c2)CC1`, the Selectivity ratio was more than 100 in the test listed under Homo sapiens [1] and more than 7000 in the test filed under Homo sapiens [4]. The same compound showed a pIC50 against Coagulation factor X of less than 4.00.
Regarding `CS(=O)(=O)N(Cc1ccc2ccc(C(=N)N)cc2c1)C1CCN(S(=O)(=O)c2ccc(Cl)cc2)CC1`, the negative-log IC50 (pIC50) against Coagulation factor X was 5.80.
As to `CS(=O)(=O)N(Cc1ccc2ccc(C(=N)N)cc2c1)C1CCN(S(=O)(=O)c2cc(Cl)sc2Cl)CC1`, on Coagulation factor X, the pIC50 was 7.00.
Regarding `CS(=O)(=O)N(Cc1ccc2ccc(C(=N)N)cc2c1)C1CCN(S(=O)(=O)c2ccccc2)CC1`, the pIC50 at Coagulation factor X is 6.07.
Turning to `CS(=O)(=O)N(Cc1ccc2ccc(C(=N)N)cc2c1)C1CCN(Cc2cccc(C#N)c2)CC1`, the Selectivity ratio in the test filed under Homo sapiens [1] was more than 100; in the test listed under Homo sapiens [4], more than 7000. Also, the pIC50 against Coagulation factor X is 5.64.
For `COc1ccc(OC)c(S(=O)(=O)N2CCC(N(Cc3ccc4ccc(C(=N)N)cc4c3)S(C)(=O)=O)CC2)c1`, the results for the Selectivity ratio in the test filed under Homo sapiens [1] and in the test listed under Homo sapiens [4] were more than 100 and more than 7000, respectively. Besides, the pIC50 was 7.96 at Coagulation factor X and less than 4.00 against Prothrombin. Besides, on Trypsin, the IC50 was 1100 nM.

The record behind these values is ChEMBL document CHEMBL1147967, “Prodrug-based design, synthesis, and biological evaluation of N-benzenesulfonylpiperidine derivatives as novel, orally active factor Xa inhibitors” (Bioorg Med Chem, 2007).
